Experimental findings from ChEMBL document CHEMBL4229364, “Structure-activity relationships of 2, 4-disubstituted pyrimidines as dual ERα/VEGFR-2 ligands with anti-breast cancer activity” (Eur J Med Chem, 2018) are described below.

Active and inactive are the calls of the source. No cut-off for these calls is given here. A value given as a limit tells only on which side of the number the result lay.

The test system of assay [1] is HUVEC. The assay is described as follows: Antiproliferative activity against HUVEC after 48 hrs by MTT assay. The format is functional, cell-based. The note with it: Homo sapiens. The procedure, abridged:
(§1)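 MTT assay. Cells were grown in RPMI1640 with 10% FBS and penicillin/streptomycin at 37°C, 5% CO2, seeded at 1×10^5/mL and rested 24 h. Compound was added at 4×10^-5 to 1×10^-6 mol/L for 48 h; controls received 1% DMSO. MTT (5 mg/mL) was added for 4 h in the dark and the formazan dissolved in DMSO. A490 was read and IC50 derived.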
On the technique in general: Tetrazolium dyes change colour on reduction, which living cells bring about.

Assay [2] concerns the target T1, Vascular endothelial growth factor receptor 2 (Homo sapiens, UniProt P35968). The assay is described as follows: Inhibition of VEGFR2 (unknown origin) using TK substrate after 1 hr by HTRF assay. Background: Time-resolved FRET reads energy transfer from a long-lived donor to a nearby acceptor.
The test system of assay [3] is Ishikawa. The assay is described as follows: Antiproliferative activity against human Ishikawa cells after 48 hrs by MTT assay. It is filed as functional, cell-based. The procedure, abridged: as §1
The target in assay [4] is T1, Vascular endothelial growth factor receptor 2. To be noted: at 10 µM.
The subject of assay [5] is MCF7. Description: Antiproliferative activity against human MCF7 cells after 48 hrs by MTT assay. The format is functional, cell-based. To be noted: MCF7, 48 h. The procedure, abridged: as §1
The target in assay [6] is T2, Estrogen receptor (Homo sapiens, UniProt P03372).
T2 sequence (P03372 whole entry): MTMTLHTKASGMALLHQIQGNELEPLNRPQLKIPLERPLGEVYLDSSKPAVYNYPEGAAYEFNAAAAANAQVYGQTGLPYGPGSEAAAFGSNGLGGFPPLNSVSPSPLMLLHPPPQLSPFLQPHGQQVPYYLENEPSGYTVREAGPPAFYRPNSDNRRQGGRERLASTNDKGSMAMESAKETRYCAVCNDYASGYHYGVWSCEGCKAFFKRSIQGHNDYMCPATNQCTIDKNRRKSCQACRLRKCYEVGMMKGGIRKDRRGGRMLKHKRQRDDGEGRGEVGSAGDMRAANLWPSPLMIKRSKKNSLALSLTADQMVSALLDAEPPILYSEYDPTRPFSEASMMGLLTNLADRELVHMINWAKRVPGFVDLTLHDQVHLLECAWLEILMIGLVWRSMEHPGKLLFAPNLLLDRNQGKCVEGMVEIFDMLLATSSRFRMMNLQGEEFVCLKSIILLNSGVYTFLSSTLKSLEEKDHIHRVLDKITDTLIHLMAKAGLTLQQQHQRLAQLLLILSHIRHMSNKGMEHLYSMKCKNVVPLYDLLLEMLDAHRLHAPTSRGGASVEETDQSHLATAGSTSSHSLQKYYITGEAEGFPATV
The assay is described as follows: Displacement of Fluormone ES2 Green from full length human ER-alpha expressed in insect cells after 2 hrs by fluorescence polarization assay.

The test system of assay [7] is Chorioallantoic membrane. The assay is described as follows: In vivo antiangiogenic activity in chicken egg chorioallantoic membrane at 1 uM after 72 hrs. It is filed as functional, organism-based. To be noted: Gallus gallus. The method in brief: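 Chick CAM assay. Fertilized eggs were incubated 7 days at 37°C, then a window of about 1 cm² was opened in the shell. […] Eggs were incubated a further 72 h at 37°C and 60% humidity. CAM was fixed in acetone/ethanol for 10 min and vessels imaged.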

T1 sequence (P35968 whole entry): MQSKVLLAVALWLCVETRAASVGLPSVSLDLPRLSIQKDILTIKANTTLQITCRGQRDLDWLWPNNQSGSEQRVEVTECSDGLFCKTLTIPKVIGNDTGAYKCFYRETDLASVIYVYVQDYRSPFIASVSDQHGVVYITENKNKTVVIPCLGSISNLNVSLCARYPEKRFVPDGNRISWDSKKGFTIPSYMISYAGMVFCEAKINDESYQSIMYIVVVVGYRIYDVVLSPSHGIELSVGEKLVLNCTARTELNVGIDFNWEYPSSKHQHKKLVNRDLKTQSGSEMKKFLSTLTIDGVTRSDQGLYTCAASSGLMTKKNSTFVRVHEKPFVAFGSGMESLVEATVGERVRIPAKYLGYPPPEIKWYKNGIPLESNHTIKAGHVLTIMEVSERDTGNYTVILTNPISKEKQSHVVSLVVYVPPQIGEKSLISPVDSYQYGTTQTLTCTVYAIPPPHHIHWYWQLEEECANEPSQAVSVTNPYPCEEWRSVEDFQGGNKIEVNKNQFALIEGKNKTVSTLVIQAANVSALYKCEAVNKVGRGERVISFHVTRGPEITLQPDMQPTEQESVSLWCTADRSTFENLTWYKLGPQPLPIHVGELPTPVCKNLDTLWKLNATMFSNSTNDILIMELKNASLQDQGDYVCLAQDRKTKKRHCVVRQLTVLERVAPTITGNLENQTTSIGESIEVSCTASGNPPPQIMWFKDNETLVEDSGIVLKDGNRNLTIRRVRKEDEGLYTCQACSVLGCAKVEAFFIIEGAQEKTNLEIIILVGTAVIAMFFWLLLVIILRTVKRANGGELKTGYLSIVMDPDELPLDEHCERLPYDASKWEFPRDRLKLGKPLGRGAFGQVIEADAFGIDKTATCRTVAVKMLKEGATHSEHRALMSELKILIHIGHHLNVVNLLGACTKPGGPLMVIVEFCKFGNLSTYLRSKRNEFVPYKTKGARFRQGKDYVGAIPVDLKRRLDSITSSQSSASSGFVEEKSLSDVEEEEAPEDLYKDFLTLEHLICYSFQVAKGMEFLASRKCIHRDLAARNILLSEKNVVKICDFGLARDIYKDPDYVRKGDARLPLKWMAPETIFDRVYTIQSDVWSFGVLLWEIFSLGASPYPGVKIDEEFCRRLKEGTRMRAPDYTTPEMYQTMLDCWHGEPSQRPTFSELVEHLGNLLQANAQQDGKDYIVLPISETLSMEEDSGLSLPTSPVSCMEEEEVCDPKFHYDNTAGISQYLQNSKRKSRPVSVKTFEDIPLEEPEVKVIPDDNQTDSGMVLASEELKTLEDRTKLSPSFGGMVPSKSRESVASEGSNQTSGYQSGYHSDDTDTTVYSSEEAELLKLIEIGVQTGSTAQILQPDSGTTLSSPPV

The IC50 is the midpoint of a concentration-inhibition curve. A word on the inhibition: it is the change of the read-out against control, counted positive when it falls. Turning to `CCN(CC)CC(=O)Nc1ccc(Nc2nc(-c3ccc(OC)cc3)nc(Cl)c2-c2ccccc2)cc1`, the IC50 is > 40 µM in assay [1], > 1 µM in assay [2], > 40 µM in assay [3] and > 40 µM in assay [5]. This compound also displayed an inhibition in assay [4] of 40.2%.
With `O=C(c1ccc(OCCN2CCCCC2)cc1)c1c(-c2ccc(O)cc2)sc2cc(O)ccc12` [RALOXIFENE], the IC50 in assay [3] is 24.4 µM; in assay [5], 13.2 µM.
On to `COc1ccc(-c2nc(Cl)cc(Oc3ccc(OCCN4CCCC4)cc3)n2)cc1`, for which the IC50 is 15.8 µM in assay [1]; > 1 µM in assay [2]; 25.5 µM in assay [3]; 21.3 µM in assay [5]; 6.22 µM in assay [6]. Moreover, the inhibition in assay [4] came out at 39.8%.
Take `CCN(CC)CCOc1ccc(Oc2cc(Cl)nc(-c3ccc(OC)cc3)n2)cc1`: the IC50 is 23.3 µM in assay [1]; > 1 µM in assay [2]; 24.9 µM in assay [3]; 49.6 µM in assay [5]; 5.13 µM in assay [6]. The inhibition in assay [4] was determined as 80%.
`CC/C(=C(\c1ccccc1)c1ccc(OCCN(C)C)cc1)c1ccccc1` [TAMOXIFEN]: the half-maximal inhibitory concentration (IC50) in assay [3] is 26.5 µM; in assay [5] it was 15.5 µM.
On to `CCN(CC)CCOc1ccc(Nc2nc(-c3ccc(OC)cc3)nc(Cl)c2-c2ccccc2)cc1`, for which the IC50 in assay [1] came to 4.34 µM; in assay [2] it was 0.067 µM; in assay [3], 9.98 µM; in assay [5], 8.59 µM. Further, the inhibition in assay [4] amounted to 90.3%.
On the same counts, the results for `CCN(CC)CCOc1ccc(Nc2nc(-c3ccc(O)cc3)nc(Cl)c2-c2ccccc2)cc1` are 8.81 µM, > 1 µM, 12 µM, 35.6 µM and 76.9%.
`COc1ccc(-c2nc(Cl)c(-c3ccccc3)c(Nc3ccc(NC(=O)CN(C)C)cc3)n2)cc1`: the concentration for half-maximal inhibition (IC50) in assay [1] was 10.3 µM; in assay [2], > 1 µM; in assay [3], 17.1 µM; in assay [5] it was 17.7 µM. Also, in assay [4], the inhibition was found to be 50.8%.
Turning to `COc1ccc(-c2nc(Cl)cc(Nc3ccc(NC(=O)CN4CCCC4)cc3)n2)cc1`, the 50% inhibitory concentration (IC50) in assay [1] is 4.82 µM; in assay [2], > 1 µM; in assay [3] it was 18.4 µM; in assay [5], 23.4 µM; in assay [6], 2.86 µM. This compound gave an inhibition in assay [4] of 61.3%.
In turn, `CCN(CC)CCNC(=O)c1c(C)[nH]c(/C=C2\C(=O)Nc3ccc(F)cc32)c1C` [SUNITINIB] gave a half-inhibitory concentration (IC50) in assay [1] of 6.36 µM. Besides, the outcome in assay [7] was Active.
Turning to `COc1ccc(-c2nc(Cl)cc(Oc3ccc(OCCN(C)C)cc3)n2)cc1`, the IC50 in assay [1] is > 40 µM; in assay [2], > 1 µM; in assay [3] it was > 40 µM; in assay [5] it was > 40 µM; in assay [6], 5.96 µM. Besides, in assay [4], the inhibition amounted to 61.2%.
`COc1ccc(-c2nc(Cl)cc(Nc3ccc(OCCN4CCCC4)cc3)n2)cc1`: the IC50 in assay [1] is 11.3 µM; in assay [2] it was > 1 µM; in assay [3], 17.3 µM; in assay [5], 43.7 µM. This compound had an inhibition in assay [4] of 51.9%.
On the same counts, the results for `COc1ccc(-c2nc(Cl)cc(Nc3ccc(OCCN(C)C)cc3)n2)cc1` are 6.31 µM, > 1 µM, 5.67 µM, 3.54 µM and 40%.
On to `COc1ccc(-c2nc(Cl)c(-c3ccccc3)c(Oc3ccc(OCCN(C)C)cc3)n2)cc1`, for which the 50% inhibitory concentration (IC50) in assay [1] turned out to be 11.7 µM; in assay [2], 0.101 µM; in assay [3], 17.7 µM; in assay [5] it was 21.8 µM. In addition, the inhibition in assay [4] was 90.9%.
On to `CCN(CC)CC(=O)Nc1ccc(Nc2cc(Cl)nc(-c3ccc(OC)cc3)n2)cc1`, for which the 50% inhibitory concentration (IC50) in assay [1] was 15 µM; in assay [2], > 1 µM; in assay [3] it was 5.81 µM; in assay [5], > 40 µM. In addition, the inhibition in assay [4] amounted to 44%.
For `COc1ccc(-c2nc(Cl)cc(Nc3ccc(NC(=O)CN(C)C)cc3)n2)cc1`, the IC50 in assay [1] was > 40 µM; in assay [2], > 1 µM; in assay [3], > 40 µM; in assay [5], > 40 µM. In assay [4], this compound gave an inhibition of 66.2%.
Regarding `COc1ccc(-c2nc(Cl)c(-c3ccccc3)c(Oc3ccc(OCCN4CCCC4)cc3)n2)cc1`, the half-inhibitory concentration (IC50) is 10.6 µM in assay [1]; > 1 µM in assay [2]; 14.1 µM in assay [3]; 32.4 µM in assay [5]; 2.17 µM in assay [6]. Also, the inhibition in assay [4] was found to be 75.3%.
In the case of `CCN(CC)CCOc1ccc(Oc2nc(-c3ccc(OC)cc3)nc(Cl)c2-c2ccccc2)cc1`, the IC50 in assay [1] is 15.1 µM; in assay [2], > 1 µM; in assay [3], 23.5 µM; in assay [5], > 40 µM. The same compound had an inhibition in assay [4] of 60.2%.
Regarding `CN(C)CCOc1ccc(Nc2nc(-c3ccc(O)cc3)nc(Cl)c2-c2ccccc2)cc1`, the IC50 in assay [1] is 13.8 µM; in assay [2] it was > 1 µM; in assay [3], 37.1 µM; in assay [5] it was 33.1 µM; in assay [6], 3.42 µM. In assay [4], the inhibition was 68.5%.
Regarding `CCN(CC)CCOc1ccc(Nc2cc(Cl)nc(-c3ccc(OC)cc3)n2)cc1`, the IC50 is 9.24 µM in assay [1]; 0.174 µM in assay [2]; 11.7 µM in assay [3]; 36.8 µM in assay [5]; 4.74 µM in assay [6]. This compound came in with an inhibition in assay [4] of 89.7%.
For `COc1ccc(-c2nc(Cl)c(-c3ccccc3)c(Nc3ccc(OCCN(C)C)cc3)n2)cc1`, the concentration for half-maximal inhibition (IC50) in assay [1] is 14.2 µM; in assay [2], > 1 µM; in assay [3], 6.34 µM; in assay [5] it was 7.56 µM. In assay [4], the inhibition is 50.9%.
On the same counts, the results for `COc1ccc(-c2nc(Cl)c(-c3ccccc3)c(Nc3ccc(NC(=O)CN4CCCC4)cc3)n2)cc1` are > 40 µM, 0.203 µM, > 40 µM, > 40 µM and 87.3%.
With `COc1ccc(-c2nc(Cl)c(-c3ccccc3)c(Nc3ccc(OCCN4CCCC4)cc3)n2)cc1`, the half-inhibitory concentration (IC50) in assay [1] was 5.02 µM; in assay [2], > 1 µM; in assay [3] it was 3.81 µM; in assay [5], 7.84 µM. In assay [4], this compound yielded an inhibition of 49.4%.
